# Test results reported in ChEMBL document CHEMBL1151955, “Activation of PPARgamma by metabolites from the flowers of purple coneflower (Echinacea purpurea)” (J Nat Prod, 2009).
# The source made the active and inactive calls. The rule behind the calls is not given here.
# Columns and labels:
# [1] = biological target: T1, Peroxisome proliferator-activated receptor gamma (Homo sapiens) (UniProt P37231); assay: Agonist activity at human PPARgamma ligand binding domain expressed in MEF cells co-transfected with Gal4-responsive luciferase vector assessed as photinus/renilla luciferase activity at 40 uM by transactivation assay relative to control; format: cell-based
# T1 sequence (whole entry): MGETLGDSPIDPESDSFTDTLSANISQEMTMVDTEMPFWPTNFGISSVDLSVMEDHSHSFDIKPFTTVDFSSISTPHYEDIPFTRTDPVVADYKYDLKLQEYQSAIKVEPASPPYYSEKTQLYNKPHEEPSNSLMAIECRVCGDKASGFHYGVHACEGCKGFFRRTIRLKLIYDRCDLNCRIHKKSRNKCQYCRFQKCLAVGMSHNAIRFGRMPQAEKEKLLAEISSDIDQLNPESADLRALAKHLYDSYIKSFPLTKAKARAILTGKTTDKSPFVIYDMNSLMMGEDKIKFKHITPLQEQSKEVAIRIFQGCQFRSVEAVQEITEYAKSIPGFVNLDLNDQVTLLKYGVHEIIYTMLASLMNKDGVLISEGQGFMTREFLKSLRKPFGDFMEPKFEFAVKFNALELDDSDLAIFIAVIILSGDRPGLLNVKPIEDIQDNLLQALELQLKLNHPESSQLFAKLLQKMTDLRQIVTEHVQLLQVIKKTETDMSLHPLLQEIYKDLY
# In short: (§1)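 Mouse embryonic fibroblasts were transiently transfected at 50-70% confluence. Each well got 2.5 ng pRL-CMV Renilla vector, 30 ng Gal4-responsive luciferase reporter and 15 ng pM-hPPARγ-LBD. Medium was changed at 6 h to DMEM with vehicle (0.1% DMSO), 1 µM rosiglitazone or compound. Cells were lysed 18 h post-transfection for dual luciferase. Photinus was normalized to Renilla and expressed as fold over vehicle. Triplicates, each read in duplicate.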
# [2] = biological target: T1, Peroxisome proliferator-activated receptor gamma (Homo sapiens); assay: Agonist activity at human PPARgamma ligand binding domain expressed in MEF cells co-transfected with Gal4-responsive luciferase vector assessed as photinus/renilla luciferase activity at 100 uM by transactivation assay relative to control; format: cell-based; in short: as §1
# 3T3-L1 [3] = assay: Induction of adipocytes differentiation in mouse 3T3L1 cells at > 200 uM treated after 48 hrs postconfluence measured after 8 days using DEX protocol; format: functional, cell-based
# In short: (§2)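 3T3-L1 cells were grown in DMEM with 10% calf serum. Two days postconfluence (day 0) they were induced in DMEM/10% FBS with compound plus 1 µM dexamethasone, then refed at 48 h with compound. From day 4 medium was DMEM/10% FBS, changed every second day. At day 8 cells were formaldehyde-fixed and stained for triacylglycerol with Oil Red O. Triplicate, three concentrations.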
# 3T3-L1 [4] = assay: Increase in insulin-stimulated [14C]2-deoxy-D-glucose uptake in mouse 3T3L1 cells after 48 hrs by scintillation counting; format: functional, cell-based
# In short: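 MDI-differentiated 3T3-L1 adipocytes were treated with compound or 1 µM rosiglitazone from day 8 for 48 h, then serum-starved 2 h at 37 °C. Cells were incubated in KRHB pH 7.4 for 30 min, insulin was added for 15 min, then [14C]2-deoxy-D-glucose at 1.0 mM final glucose for 15 min. Background came from 20 µM cytochalasin B wells. Scintillation counting, 8 wells per condition, mean ± SEM.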
# 3T3-L1 [5] = assay: Induction of adipocytes differentiation in mouse 3T3L1 cells at > 200 uM treated after 48 hrs postconfluence measured after 8 days using MDI protocol; format: functional, cell-based
# In short: (§3)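 3T3-L1 cells were induced two days postconfluence in DMEM/10% FBS with compound plus 1 µM dexamethasone, 0.5 mM isobutylmethylxanthine and 1 µg/mL insulin. At 48 h they were refed with compound and 1 µg/mL insulin. From day 4 medium was DMEM/10% FBS, changed every second day. At day 8 cells were formaldehyde-fixed and stained with Oil Red O. Triplicate, three concentrations.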
# MEF = assay: Apparent cytotoxicity against MEF at 100 uM; format: cell-based; details: mouse
# [6] = biological target: T1, Peroxisome proliferator-activated receptor gamma (Homo sapiens); assay: Agonist activity at human PPARgamma ligand binding domain expressed in MEF cells co-transfected with Gal4-responsive luciferase vector assessed as photinus/renilla luciferase activity at 30 uM by transactivation assay relative to control; format: cell-based; in short: as §1
# 3T3-L1 [7] = assay: Induction of adipocytes differentiation in mouse 3T3L1 cells treated after 48 hrs postconfluence measured after 8 days using DEX protocol; format: functional, cell-based; in short: as §2
# 3T3-L1 [8] = assay: Induction of adipocytes differentiation in mouse 3T3L1 cells treated after 48 hrs postconfluence measured after 8 days using MDI protocol; format: functional, cell-based; in short: as §3
# [9] = biological target: T1, Peroxisome proliferator-activated receptor gamma (Homo sapiens); assay: Agonist activity at human PPARgamma ligand binding domain expressed in MEF cells co-transfected with Gal4-responsive luciferase vector assessed as photinus/renilla luciferase activity at 80 uM by transactivation assay relative to control; format: cell-based; in short: as §1
smiles,measurement,setting,value
CC/C=C\C/C=C\C/C=C\CCCCCCCC(=O)O,fold change (FC),[1],10
C/C=C\C=C/CC/C=C/C=C/C(=O)NCC(C)C,fold change (FC),[2],2
C/C=C/C=C\C/C=C\CCCCC/C=C/C(=O)NCC(C)C,Activity,3T3-L1 [3],inactive
same,Activity,3T3-L1 [4],Dose-dependent effect
same,Activity,3T3-L1 [5],inactive
same,Activity,MEF,Toxic
same,fold change (FC),[6],10
C/C=C\C#CCC/C=C\C=C\C(=O)NCC(C)C,fold change (FC),[2],2
CCCCC/C=C\C/C=C\CCCCCCCC(=O)O,fold change (FC),[1],10
CCCCCC/C=C\CCCCCCCC(=O)O,fold change (FC),[1],10
C/C=C/C=C\CC/C=C/C=C/C(=O)NCC(C)C,fold change (FC),[2],2
CCCCCCC/C=C/C=C/C(=O)NCC(C)C,Activity,3T3-L1 [7],Active
same,Activity,MEF,Toxic
same,Activity,3T3-L1 [8],Active
same,fold change (FC),[9],4
